Results from ChEMBL document CHEMBL1157776, “Synthesis, topoisomerase I and II inhibitory activity, cytotoxicity, and structure-activity relationship study of hydroxylated 2,4-diphenyl-6-aryl pyridines” (Bioorg Med Chem, 2010).
Where a name gives a salt, the structure may show the parent alone.

Key:
HCT-15 = experiment: Cytotoxicity against human HCT15 cells after 2 days by automatic ELISA reader system; assay type: functional, cell-based; conditions: HCT-15, 48 h
Method in brief: (§1)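 Cells seeded at 2–4 × 10⁴ per well and grown overnight in medium with 10% FBS, 5% CO₂, 37 °C. Compound added on day 2; on day 4 CCK-8 solution added and incubated a further 4 h. Absorbance read at 450 nm and fitted to a four-parameter logistic equation for IC₅₀.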

[1] = target: T1, DNA topoisomerase 1 (Homo sapiens) (UniProt P11387); experiment: Inhibition of human recombinant TOP1-mediated relaxation of supercoiled Escherichia coli pBR322 DNA at 100 uM after 30 mins by transillumination
T1 sequence (whole entry): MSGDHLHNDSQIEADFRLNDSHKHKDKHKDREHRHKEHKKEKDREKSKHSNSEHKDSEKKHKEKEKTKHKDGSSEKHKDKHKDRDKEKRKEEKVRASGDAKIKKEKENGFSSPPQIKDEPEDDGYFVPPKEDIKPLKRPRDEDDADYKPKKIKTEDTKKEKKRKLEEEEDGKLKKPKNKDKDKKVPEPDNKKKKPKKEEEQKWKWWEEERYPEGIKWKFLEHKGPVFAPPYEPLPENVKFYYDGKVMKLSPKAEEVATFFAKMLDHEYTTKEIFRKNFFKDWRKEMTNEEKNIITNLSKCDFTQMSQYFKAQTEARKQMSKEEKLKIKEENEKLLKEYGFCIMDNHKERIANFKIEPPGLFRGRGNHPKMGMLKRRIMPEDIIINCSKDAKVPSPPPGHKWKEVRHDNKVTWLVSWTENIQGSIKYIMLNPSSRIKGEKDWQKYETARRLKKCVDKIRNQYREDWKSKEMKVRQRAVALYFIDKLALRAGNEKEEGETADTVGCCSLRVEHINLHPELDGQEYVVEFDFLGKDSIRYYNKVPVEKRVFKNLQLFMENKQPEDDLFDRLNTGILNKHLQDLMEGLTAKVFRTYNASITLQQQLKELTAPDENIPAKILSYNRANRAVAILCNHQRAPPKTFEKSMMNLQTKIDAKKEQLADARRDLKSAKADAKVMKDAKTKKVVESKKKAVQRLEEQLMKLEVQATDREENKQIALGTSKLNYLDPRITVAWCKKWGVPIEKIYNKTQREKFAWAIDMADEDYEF
Method in brief: (§2)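 Relaxation assay: 100 ng supercoiled pBR322 with 0.4 units recombinant human topo I, ± compound (DMSO stocks 20 mM), 37 °C, 30 min. Buffer was 10 mM Tris–HCl pH 7.9, 150 mM NaCl, 0.1% BSA, 1 mM spermidine, 5% glycerol. Stopped with sarcosyl/bromophenol blue/glycerol, then 1% agarose gel in TAE at 15 V for 7 h. Ethidium bromide stain, UV transillumination, bands quantitated by densitometry.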

[2] = target: T1, DNA topoisomerase 1 (Homo sapiens); experiment: Inhibition of human recombinant TOP1-mediated relaxation of supercoiled Escherichia coli pBR322 DNA at 20 uM after 30 mins by transillumination; method in brief: as §2
HL-60 = experiment: Cytotoxicity against human HL60 cells after 2 days by automatic ELISA reader system; assay type: functional, cell-based; conditions: HL-60, 48 h; method in brief: as §1
[3] = target: DNA topoisomerase 2-alpha (Homo sapiens) (UniProt P11388); experiment: Inhibition of human recombinant TOP2A-mediated relaxation of supercoiled Escherichia coli pBR322 DNA at 100 uM after 30 mins by transillumination
Method in brief: (§3)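 200 ng supercoiled pBR322 with topo II, ± compound, 30 °C for 30 min. Buffer was 10 mM Tris–HCl pH 7.9, 50 mM NaCl, 5 mM MgCl₂, 1 mM EDTA, 1 mM ATP, BSA. Stopped with 7 mM EDTA, then 1% agarose gel in TAE at 25 V for 4 h. Ethidium bromide stain, UV transillumination, supercoiled DNA quantitated.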

HeLa = experiment: Cytotoxicity against human HeLa cells after 2 days by automatic ELISA reader system; assay type: functional, cell-based; conditions: 48 h; method in brief: as §1
DU-145 = experiment: Cytotoxicity against human DU145 cells after 2 days by automatic ELISA reader system; assay type: functional, cell-based; conditions: DU-145, 48 h; method in brief: as §1
MDA-MB-231 = experiment: Cytotoxicity against human MDA-MB-231 cells after 2 days by automatic ELISA reader system; assay type: functional, cell-based; conditions: MDA-MB-231, 48 h; method in brief: as §1
[4] = target: DNA topoisomerase 2-alpha (Homo sapiens) (UniProt P11388); experiment: Inhibition of human recombinant TOP2A-mediated relaxation of supercoiled Escherichia coli pBR322 DNA at 20 uM after 30 mins by transillumination; method in brief: as §3

DNA topoisomerase 2-alpha (Homo sapiens), sequence (P11388 whole entry): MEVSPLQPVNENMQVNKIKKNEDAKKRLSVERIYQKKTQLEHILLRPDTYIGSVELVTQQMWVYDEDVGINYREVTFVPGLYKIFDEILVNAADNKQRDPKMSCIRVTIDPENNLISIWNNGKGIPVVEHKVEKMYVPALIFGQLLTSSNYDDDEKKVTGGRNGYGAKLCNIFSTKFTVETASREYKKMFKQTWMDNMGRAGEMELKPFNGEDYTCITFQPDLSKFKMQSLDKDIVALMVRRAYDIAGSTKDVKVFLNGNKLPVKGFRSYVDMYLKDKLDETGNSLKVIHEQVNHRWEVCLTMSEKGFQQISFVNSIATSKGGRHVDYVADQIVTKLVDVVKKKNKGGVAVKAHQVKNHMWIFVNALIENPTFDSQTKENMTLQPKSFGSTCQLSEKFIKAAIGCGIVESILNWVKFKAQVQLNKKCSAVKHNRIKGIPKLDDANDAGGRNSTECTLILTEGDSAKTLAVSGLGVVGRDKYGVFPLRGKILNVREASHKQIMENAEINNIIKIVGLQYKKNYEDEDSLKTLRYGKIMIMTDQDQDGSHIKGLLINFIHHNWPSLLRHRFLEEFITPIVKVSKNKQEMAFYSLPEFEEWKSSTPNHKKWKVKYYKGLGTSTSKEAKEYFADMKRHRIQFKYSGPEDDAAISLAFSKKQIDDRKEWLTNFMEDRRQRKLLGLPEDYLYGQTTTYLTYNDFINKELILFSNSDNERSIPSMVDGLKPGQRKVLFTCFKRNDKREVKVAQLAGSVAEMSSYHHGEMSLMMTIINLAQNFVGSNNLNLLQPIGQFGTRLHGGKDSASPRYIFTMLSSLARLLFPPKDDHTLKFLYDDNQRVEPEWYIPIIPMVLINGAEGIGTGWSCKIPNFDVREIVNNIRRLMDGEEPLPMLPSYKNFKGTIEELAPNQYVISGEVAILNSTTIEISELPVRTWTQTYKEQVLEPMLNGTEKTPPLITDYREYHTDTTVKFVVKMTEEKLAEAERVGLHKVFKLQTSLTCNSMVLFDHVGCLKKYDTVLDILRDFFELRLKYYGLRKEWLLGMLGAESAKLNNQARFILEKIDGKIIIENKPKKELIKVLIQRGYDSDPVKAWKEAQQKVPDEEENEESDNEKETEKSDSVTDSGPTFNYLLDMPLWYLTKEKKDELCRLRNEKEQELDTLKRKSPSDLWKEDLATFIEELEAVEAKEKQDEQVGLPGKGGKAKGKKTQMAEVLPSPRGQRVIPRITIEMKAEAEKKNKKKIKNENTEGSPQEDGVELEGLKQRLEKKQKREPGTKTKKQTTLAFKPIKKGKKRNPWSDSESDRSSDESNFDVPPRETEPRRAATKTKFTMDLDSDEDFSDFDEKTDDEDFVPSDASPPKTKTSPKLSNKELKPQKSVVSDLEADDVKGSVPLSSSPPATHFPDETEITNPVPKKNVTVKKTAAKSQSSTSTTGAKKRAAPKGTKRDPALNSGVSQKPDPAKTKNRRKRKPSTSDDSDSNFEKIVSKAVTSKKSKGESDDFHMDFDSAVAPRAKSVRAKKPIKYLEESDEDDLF

Row | Compound | IC50 (HCT-15) [µM] | inhibition [1] [%] | inhibition [2] [%] | IC50 (HL-60) [µM] | inhibition [3] [%] | IC50 (HeLa) [µM] | IC50 (DU-145) [µM] | IC50 (MDA-MB-231) [µM] | inhibition [4] [%]
1 | Oc1ccc(-c2cc(-c3ccccc3)cc(-c3cccnc3)n2)cc1 | 15.1 | 44 | 0.9 | 4.1 | 18.6 | 13.6 | 8.4 | 2.2 | 
2 | Oc1ccc(-c2cc(-c3ccccc3)nc(-c3ccco3)c2)cc1 | 5.1 | 5 |  | 13.7 | 30.2 | 4.5 | 8.6 | 1 | 10.3
3 | Oc1cccc(-c2cc(-c3ccccc3)cc(-c3cccc(O)c3)n2)c1 | 18.4 | 67.2 | 10.5 | 16.4 | 86.5 | 13 | 24.9 | 12.8 | 49
4 | Oc1cccc(-c2cc(-c3ccccc3)nc(-c3ccccc3)c2)c1 | 17.9 | 11.5 | 0 | 13.5 | 68.2 | 15.1 | 17.9 | 19.5 | 32
5 | Oc1cccc(-c2cc(-c3ccccc3)nc(-c3ccco3)c2)c1 | 13.9 | 48.8 | 3.5 | 24 | 47.5 | 10.9 | 34.9 | 20.8 | 31.1
6 | Oc1ccc(-c2cc(-c3ccccc3)nc(-c3ccncc3)c2)cc1 | 11.7 | 57.5 | 5.8 | 1.4 | 8.4 | 1.6 | 2.2 | 2.1 | 
7 | Oc1cccc(-c2cc(-c3ccccc3)nc(-c3ccsc3)c2)c1 | 24.6 | 6.9 | 3.2 | 12 | 52.6 | 14.9 | 11.7 | 19 | 30.8
8 | Oc1cccc(-c2cc(-c3ccccc3)cc(-c3cccs3)n2)c1 | 10.8 | 51.2 | 5.8 | 14.1 | 53.8 | 17 | 18.9 | 18.1 | 43.5
9 | Oc1ccc(-c2cc(-c3ccccc3)cc(-c3ccco3)n2)cc1 | 3.5 | 18.6 |  | 3.3 | 35.2 | 10.9 | 3.2 | 1.4 | 10.2
10 | Oc1ccc(-c2cc(-c3ccccc3)cc(-c3ccc(O)cc3)n2)cc1 | 3 | 0.3 |  | 5.7 | 76.8 | 3.3 | 22 | 6.7 | 33.7
11 | Oc1ccc(-c2cc(-c3ccccc3)cc(-c3ccccc3)n2)cc1 | 3.7 | 52.9 | 43.6 | 1.4 | 27.6 | 1.7 | 3 | 1.3 | 
12 | CC[C@@]1(O)C(=O)OCc2c1cc1n(c2=O)Cc2cc3ccccc3nc2-1 [CAMPTOTHECIN] | 0.5 |  |  | 0.1 |  | 0.4 | 0.4 | 0.3 | 
13 | Oc1cccc(-c2cc(-c3ccccc3)cc(-c3ccncc3)n2)c1 | 27.4 | 70.4 | 25.4 | 23.9 | 3.1 | 28.1 | 19.2 | 10.4 | 1.8
14 | Oc1cccc(-c2cc(-c3ccccc3)cc(-c3ccsc3)n2)c1 | 7.66 | 75.8 | 6.8 | 10.3 | 51.8 | 13.8 | 11.7 | 12.1 | 37.2
15 | Oc1cccc(-c2cc(-c3ccccc3)nc(-c3cccnc3)c2)c1 | 18.4 | 8.1 | 1.5 | 12.6 | 37.1 | 17.5 | 18.9 | 22.8 | 21.3
16 | Oc1cccc(-c2cc(-c3ccccc3)cc(-c3ccco3)n2)c1 | 13.5 | 10.2 | 0 | 9.91 | 51.6 | 9.43 | 14.4 | 13.7 | 38.6
17 | Oc1cccc(-c2cc(-c3ccccc3)nc(-c3ccncc3)c2)c1 | 18.7 | 60.8 | 0.9 | 12.7 | 42.8 | 15 | 18.1 | 12.2 | 32.7
18 | Oc1cccc(-c2cc(-c3ccccc3)cc(-c3ccccc3)n2)c1 | 9.95 | 12.9 | 0 | 11.5 | 48.4 | 16.1 | 17.9 | 19.3 | 32
19 | COc1cc([C@@H]2c3cc4c(cc3[C@@H](O[C@@H]3O[C@@H]5CO[C@@H](C)O[C@H]5[C@H](O)[C@H]3O)[C@H]3COC(=O)[C@H]23)OCO4)cc(OC)c1O [ETOPOSIDE] |  |  |  | 1 |  | 1.4 | 0.5 | 0.7 | 30.4
20 | COc1cccc2c1C(=O)c1c(O)c3c(c(O)c1C2=O)C[C@@](O)(C(=O)CO)C[C@@H]3O[C@H]1C[C@H](N)[C@H](O)[C@H](C)O1 [DOXORUBICIN HYDROCHLORIDE] | 1.2 |  |  | 0.7 |  |  | 1 | 0.4 | 
21 | Oc1ccccc1-c1cc(-c2ccccc2)nc(-c2ccco2)c1 | 2.5 | 1.5 |  | 1.9 | 31.2 | 9.7 | 4.9 | 4.6 | 3.1
22 | Oc1ccccc1-c1cc(-c2ccccc2)cc(-c2ccccc2O)n1 | > 50 | 0 |  | 22.4 | 42.7 | 14.8 | 8 | 37.3 | 12.1
23 | Oc1cccc(-c2cc(-c3ccccc3)nc(-c3ccccn3)c2)c1 | 20.9 | 10.8 | 2.8 | 15.1 | 48.1 | 29.8 | 15.5 | 18.7 | 21.3
24 | Oc1ccc(-c2cc(-c3ccccc3)cc(-c3cccs3)n2)cc1 | 12.5 | 4.9 |  | 1.7 | 35.4 | 1.7 | 3.7 | 2.4 | 1.3
25 | Oc1ccc(-c2cc(-c3ccccc3)cc(-c3ccsc3)n2)cc1 | 1.1 | 20.4 |  | 3.6 | 38.3 | 17.3 | 8.5 | 5.7 | 8.3
26 | Oc1cccc(-c2cc(-c3ccccc3)nc(-c3cccs3)c2)c1 | 14.1 | 9.1 | 2 | 18.9 | 57.5 | 15.3 | 19.7 | 17.7 | 34.7
